Test results taken from ChEMBL document CHEMBL4043282, “Discovery of the First Potent, Selective, and Orally Bioavailable Signal Peptide Peptidase-Like 2a (SPPL2a) Inhibitor Displaying Pronounced Immunomodulatory Effects In Vivo” (J Med Chem, 2018).
Calls of active or inactive are those of the source. The calls are words filed in the database; no cut-off is given here.

Experiments:
[1] = Total concentration in Lewis rat blood at 10 mg/kg, po bid after 24 hrs by LC/MS/MS analysis; format: ADME, organism-based; conditions: read-out: Drug uptake
[2] = test system: Mus musculus; assay: Immunomodulatory activity in mouse assessed as reduction in myloid dendritic cells in splenocyte administered via oral gavage bid at 8 and 16 hrs dosing interval between first and second dose respectively for 11 days measured 16 hrs post last dose on day 12 by B220 staining based flow cytometry; format: functional, cell-based
[3] = test system: Rattus norvegicus; assay: Dose normalized AUC in Wistar rat at 10 mg/kg, po bid by LC/MS/MS analysis; format: ADME, organism-based; conditions: in vivo
[4] = test system: Rattus norvegicus; assay: In vivo inhibition of SPPL2a in Lewis rat assessed as accumulation of CD74/p8 in blood at 1 mg/kg first dose administered via oral gavage followed by second dose after 8 hrs measured 16 hrs post second dose by Western blot method; format: functional, organism-based
In short: (§1)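 Rat blood (200 μL) red cells lysed with RBC lysis buffer three times, pellet lysed in Tris pH 6.8/NaCl/EDTA/Triton X-100/deoxycholate with protease inhibitors; Western blot for CD74/p8 with affinity-purified antibody specific for rat CD74/p8 at 1:200.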

[5] = test system: Mus musculus; assay: In vivo inhibition of SPPL2a in mouse assessed as accumulation of CD74/p8 in splenocyte lysate at 1 to 3 mg/kg administered via oral gavage as single dose measured 16 hrs post dose by Western blot method; format: functional, organism-based
In short: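 Mice gavaged in 0.5% MC:0.5% Tween or PEG:D5W 3:1. Spleens dissociated, red cells lysed with ACK, 1 × 10^6 cells lysed with protease inhibitors; 18 μg lysate on 10% gel, blotted, CD74 full length and p8 detected with rat anti-mouse CD74 In-1 and Alexa488 anti-rat IgG, LiCor scan; p8/full-length ratio expressed as percent of reference compound ratio.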

[6] = test system: Plasma; assay: Cmin in mouse plasma at 10 mg/kg, po bid administered at 8 and 16 hrs dosing interval between first and second dose respectively for 11 days measured predose on day 12 by LC/MS/MS analysis; format: ADME, organism-based; conditions: in vivo, read-out: Cmin
In short: (§2)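 Mice gavaged bid in 0.5% MC:0.5% Tween or PEG:D5W 3:1; trough sample taken before the morning dose; 50 μL retro-orbital blood into LiHep tubes, kept on ice, plasma separated at 2823g for 5 min, stored at −20 °C until analysis.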

[7] = test system: Plasma; assay: Cmin in mouse plasma at 3 mg/kg, po bid administered at 8 and 16 hrs dosing interval between first and second dose respectively for 11 days measured predose on day 12 by LC/MS/MS analysis; format: ADME, organism-based; conditions: in vivo, read-out: Cmin; in short: as §2
[8] = test system: Rattus norvegicus; assay: In vivo inhibition of SPPL2a in Lewis rat assessed as accumulation of CD74/p8 in blood at 3 mg/kg first dose administered via oral gavage followed by second dose after 8 hrs measured 16 hrs post second dose by Western blot method; format: functional, organism-based; in short: as §1
[9] = Total plasma concentration in mouse at 10 mg/kg administered via oral gavage measured after 16 hrs post dose by LC/MS/MS analysis; format: ADME, organism-based
In short: (§3)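 Mice dosed by oral gavage in 0.5% MC:0.5% Tween or PEG:D5W 3:1. 50 μL blood taken retro-orbitally into LiHep tubes; in chronically dosed animals the trough sample came before the morning dose. Kept on ice, plasma separated by centrifugation at 2823g, 5 min, stored at −20 °C until analysis.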

[10] = Total plasma concentration in mouse at 3 mg/kg administered via oral gavage measured after 16 hrs post dose by LC/MS/MS analysis; format: ADME, organism-based; in short: as §3
[11] = test system: Mus musculus; assay: In vivo inhibition of gamma-secretase dependent Notch1 signaling in mouse assessed as effect on Hes1 mRNA level in thymus at 3 to 30 mg/kg, po bid administered at 8 and 16 hrs dosing interval between first and second dose respectively for 11 days measured 16 hrs post last dose on day 12 by RT-PCR analysis; format: organism-based
In short: (§4)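 Thymus and jejunum excised into RNALater, 4 °C overnight, washed, frozen at −80 °C; total RNA from 10 mg tissue by MagNA Pure LC; Hes1 measured by TaqMan real-time PCR; significance by two-tailed heteroscedastic Student's t-test.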

[12] = Total plasma concentration in mouse at 30 mg/kg administered via oral gavage measured after 16 hrs post dose by LC/MS/MS analysis; format: ADME, organism-based; in short: as §3
[13] = Total concentration in Lewis rat blood at 30 mg/kg, po bid after 24 hrs by LC/MS/MS analysis; format: ADME, organism-based; conditions: read-out: Drug uptake
[14] = Octanol-buffer partition coefficient, log P of the compound by LC/MS/MS based shake flask method; format: physicochemical
[15] = test system: Mus musculus; assay: In vivo inhibition of SPPL2a in mouse assessed as increase in CD74/p8 accumulation in splenocytes at 10 to 100 mg/kg, po administered as single dose measured after 4 hrs by Western blot method; format: functional, organism-based
[16] = biological target: T1, Signal peptide peptidase-like 2A (Mus musculus) (UniProt Q9JJF9); assay: Reversible inhibition of SPPL2a in mouse A20 cells assessed as increase in CD74/p8 accumulation at 2 uM preincubated for 16 hrs followed by compound wash out measured up to 2 hrs by Western blot method; format: cell-based
T1 sequence (whole entry): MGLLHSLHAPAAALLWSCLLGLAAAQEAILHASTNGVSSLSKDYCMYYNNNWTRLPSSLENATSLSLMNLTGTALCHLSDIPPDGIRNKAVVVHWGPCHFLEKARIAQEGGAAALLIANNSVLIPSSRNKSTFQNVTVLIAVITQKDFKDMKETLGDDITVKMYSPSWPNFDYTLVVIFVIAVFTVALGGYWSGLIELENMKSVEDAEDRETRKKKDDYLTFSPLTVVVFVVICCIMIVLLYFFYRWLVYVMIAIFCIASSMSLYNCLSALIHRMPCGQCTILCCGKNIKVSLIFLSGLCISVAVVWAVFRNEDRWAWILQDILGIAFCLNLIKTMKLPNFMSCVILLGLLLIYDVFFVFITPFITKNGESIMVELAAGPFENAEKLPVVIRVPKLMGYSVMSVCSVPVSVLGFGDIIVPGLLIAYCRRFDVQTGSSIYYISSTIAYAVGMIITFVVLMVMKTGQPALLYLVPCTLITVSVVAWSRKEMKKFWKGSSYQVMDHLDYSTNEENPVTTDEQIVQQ

[17] = Drug uptake in mouse spleen at 10 mg/kg, po administered as single dose after 4 hrs by LC/MS/MS analysis; format: ADME, organism-based; conditions: read-out: Drug uptake
[18] = Clearance in Sprague-Dawley rat at 1 mg/kg, iv by LC/MS/MS analysis; format: ADME, organism-based; conditions: in vivo
In short: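 Female Sprague−Dawley rats with femoral artery and vein catheters implanted 96−120 h beforehand; cassette dosing iv 1 mg/kg per compound in NMP/PEG200 (30:70); arterial blood into EDTA tubes at several times, frozen; LC-MS/MS vs standard curve with QCs within 70−130%; noncompartmental analysis.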

[19] = Stability in human liver microsomes at […] preincubated for 3 mins followed by NADPH addition measured after 1 hr in presence of GSH and [13C2-15N-glycine]-GSH by HPLC/MS method; format: ADME, microsome; conditions: read-out: Stability
[20] = test system: Mus musculus; assay: In vivo inhibition of mouse gamma-secretase assessed as effect on Hes1 mRNA level in jejunum up to 100 mg/kg, po administered as single dose by RT-PCR method; format: organism-based; in short: as §4

Question: Which concentration at 24 h [1] does the source give for `Cc1ncc(F)cc1NC(=O)C[C@H](C(=O)N[C@@H]1C(=O)N2CC3(CC3)CN2C(=O)c2ccccc21)C1CC1` here?
Answer: 1390 nM

Question: And the Activity [2]?
Answer: Dose-dependent effect

Question: And the AUC/dose [3]?
Answer: 8787 nM·h

Question: What about the inhibition [4] of the same compound?
Answer: Active

Question: And the inhibition [5]?
Answer: inactive

Question: And the concentration [6]?
Answer: 66 nM

Question: And the concentration [7]?
Answer: 16 nM

Question: What about the inhibition [8] of the same compound?
Answer: Active

Question: What about the concentration at 16 h [9] of the same compound?
Answer: 11.8 nM

Question: What about the concentration at 16 h [10] of the same compound?
Answer: 0.8 nM

Question: And the Activity [11]?
Answer: Non-Toxic

Question: And the concentration at 16 h [12]?
Answer: 136 nM

Question: What about the concentration at 24 h [13] of the same compound?
Answer: 3560 nM

Question: And the logP [14]?
Answer: 2.3

Question: With `Cc1ccccc1NC(=O)C[C@@H](C)C(=O)N[C@@H]1C(=O)N2CCCN2Cc2ccccc21` as the compound, how does the Activity [15] read?
Answer: Active

Question: And the inhibition [16]?
Answer: Active

Question: What about the concentration at 4 h [17] of the same compound?
Answer: 127 nM

Question: And the clearance [18]?
Answer: 45 mL/min/kg

Question: What about the remaining at 1 h [19] of the same compound?
Answer: 70.8%

Question: And the Activity [20]?
Answer: Non-Toxic
